pIC50, pKi: −log10 of the molar value. ≈ marks a conversion by molar mass, not a printed value.
Tests used:
[1] = Selectivity index, ratio of Ki for human CatL to Ki for Trypanosoma brucei rhodesiense rhodesain
How it was run: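 Ki(hCatL)/Ki(RD). Fluorimetric assays at 25 °C: RD in 50 mM sodium acetate pH 5.5; hCatL in 50 mM Tris pH 6.5; both buffers with 5 mM EDTA, 200 mM NaCl, 0.005% Brij35. Ki derived from IC50 by Cheng-Prusoff. Each value is the mean of two measurements, each done in duplicate.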

[2] = Selectivity index, ratio of IC50 for rat L6 cells to IC50 for bloodstream form of Trypanosoma brucei rhodesiense STIB 900; format: toxicity; conditions: read-out: Ratio IC50
How it was run: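 Ratio of L-6 rat skeletal myoblast IC50 to T. b. rhodesiense STIB 900 bloodstream trypomastigote IC50, both from Alamar Blue growth-inhibition assays. Each IC50 is the mean of at least 2 measurements.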

[3] = system: Trypanosoma brucei rhodesiense; test: Antitrypanosomal activity against bloodstream form of Trypanosoma brucei rhodesiense STIB 900 assessed as parasite growth inhibition after 72 hrs by Alamar blue assay; format: functional; conditions: STIB 900, 72 h
How it was run: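 Standard 72 h growth-inhibition assay with STIB 900 bloodstream trypomastigotes and Alamar Blue read-out. Value is the mean of at least 2 measurements.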

Procathepsin L = Procathepsin L (Homo sapiens, UniProt P07711); test: Inhibition of human CatL using Cbz-Phe-Arg-AMC as substrate measured over 30 mins by fluorimetric method
How it was run: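 Human cathepsin L in a fluorimetric assay in 50 mM Tris pH 6.5, 5 mM EDTA, 200 mM NaCl, 0.005% Brij35 at 25 °C. Ki was calculated from IC50 by Cheng-Prusoff. Value is the average of two measurements, each in duplicate.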

[4] = system: Trypanosoma brucei rhodesiense; test: Antitrypanosomal activity against bloodstream form of Trypanosoma brucei rhodesiense STIB 900 assessed as parasite growth inhibition after 2 hrs by Alamar blue assay; format: functional; conditions: STIB 900, 2 h
How it was run: (§1)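 Bloodstream STIB 900 trypomastigotes, 1x10⁴ per well, exposed to eleven 3-fold serial dilutions at 37 °C/5% CO₂ for the stated pulse time. Parasites were then pelleted and washed four times, and an aliquot was regrown 72 h drug-free in triplicate plates. Resazurin was added for 2–4 h, fluorescence read at ex 536/em 588 nm, and IC50 taken by linear regression of sigmoidal curves. Melarsoprol served as control.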

L6 = test: Cytotoxicity against rat L6 cells after 72 hrs by Alamar blue assay; format: cell-based; conditions: L6, 72 h
How it was run: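 Rat skeletal myoblast L6 cells in an Alamar Blue growth-inhibition assay. Value is the mean of at least 2 measurements.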

[5] = system: Trypanosoma brucei rhodesiense; test: Antitrypanosomal activity against bloodstream form of Trypanosoma brucei rhodesiense STIB 900 assessed as parasite growth inhibition after 48 hrs by Alamar blue assay; format: functional; conditions: STIB 900, 48 h; how it was run: as §1
[6] = system: Trypanosoma brucei rhodesiense; test: Antitrypanosomal activity against bloodstream form of Trypanosoma brucei rhodesiense STIB 900 assessed as parasite growth inhibition after 6 hrs by Alamar blue assay; format: functional; conditions: STIB 900, 6 h; how it was run: as §1
[7] = Solubility of the compound at pH 6.5 by LYSA; format: physicochemical; conditions: buffer
How it was run: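 Lyophilization solubility assay at pH 6.5.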

Rhodesain = Rhodesain (Trypanosoma brucei rhodesiense, UniProt Q95PM0); test: Inhibition of Trypanosoma brucei rhodesiense rhodesain using Cbz-Phe-Arg-AMC as substrate by fluorimetric method
How it was run: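 Fluorescence-based assay run at 25 °C in 50 mM sodium acetate pH 5.5 with 5 mM EDTA, 200 mM NaCl and 0.005% Brij35. IC50 values were converted to Ki with the Cheng-Prusoff equation. Values are the average of two measurements, each done in duplicate.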

[8] = system: Trypanosoma brucei rhodesiense; test: Antitrypanosomal activity against bloodstream form of Trypanosoma brucei rhodesiense STIB 900 assessed as parasite growth inhibition after 24 hrs by Alamar blue assay; format: functional; conditions: STIB 900, 24 h; how it was run: as §1
[9] = system: Trypanosoma brucei rhodesiense; test: Antitrypanosomal activity against bloodstream form of Trypanosoma brucei rhodesiense STIB 900 assessed as parasite growth inhibition after 16 hrs by Alamar blue assay; format: functional; conditions: STIB 900, 16 h; how it was run: as §1
Cytochrome P450 2C9 = Cytochrome P450 2C9 (Homo sapiens, UniProt P11712); test: Inhibition of CYP2C9 in human liver microsomes using MFC as substrate by fluorescence assay; format: ADME
How it was run: (§2)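 Human liver microsomes with CYP-selective substrate metabolism reactions for 2C9, 2D6 and 3A4.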

[10] = Volume of distribution at steady state in C57BL/6J mouse at 1.5 mg/kg, iv as bolus dose by LC-MS/MS analysis; format: ADME, organism-based; conditions: in vivo, read-out: Vdss
How it was run: (§3)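 Mice given single i.v. dose in N-methylpyrrolidinone / 40% (v/v) aqueous hydroxypropyl-γ-cyclodextrin (30/70 v/v). Blood into K₂EDTA at 5 min, 15 min, 30 min, 1, 2, 4, 8 h, sublingually or by terminal cardiac puncture under isoflurane. Plasma spun at 3000 × g, 5 min, 4 °C, stored at -20 °C. Plasma levels by LC–MS/MS; parameters by non-compartmental analysis.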

[11] = Unbound fraction in human plasma; format: ADME, cell-free
[12] = Octanol-water intrinsic distribution co-efficient, log D of the compound at 100 uM at pH 7.4 after 16 to 22 hrs by CAMDIS assay; format: physicochemical
How it was run: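 Octanol/aqueous buffer (pH 7.4) intrinsic distribution coefficient measured in the CAMDIS carrier-mediated distribution system.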

Cytochrome P450 3A4 = Cytochrome P450 3A4 (Homo sapiens, UniProt P08684); test: Inhibition of CYP3A4 in human liver microsomes using DBF as substrate by fluorescence assay; format: ADME; how it was run: as §2
[13] = system: Trypanosoma brucei rhodesiense; test: Antitrypanosomal activity against bloodstream form of Trypanosoma brucei rhodesiense STIB 900 infected in NMRI mouse assessed as reduction of parasitemia at 50 mg/kg, po administered for 3 consecutive days starting 1 day post infection measured at 24 hrs post last dose relative to control; format: functional; set-up: scale not given: the % may be the effect or the level left
How it was run: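 Female mice infected with STIB900 were dosed orally at 50 mg/kg/day on three consecutive days, starting 1 day post-infection. Compound was in 100% DMSO diluted 10-fold in distilled water, given at 0.1 mL/10 g. Tail-blood parasitaemia was measured 24 h after the last dose versus 4 untreated infected controls. Values are means of 2 mice.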

[14] = Intrinsic clearance in human liver microsomes at 2 uM after 30 mins in presence of NADPH by LC-MS/MS method; format: ADME, microsome; conditions: read-out: CLH
[15] = Intrinsic clearance in mouse liver microsomes at 2 uM after 30 mins in presence of NADPH by LC-MS/MS method; format: ADME, microsome; conditions: read-out: CLH
[16] = Permeability of the compound after 15 hrs by PAMPA; format: physicochemical; conditions: read-out: permeability
[17] = Half life in C57BL/6J mouse at 1.5 mg/kg, iv as bolus dose by LC-MS/MS analysis; format: ADME, organism-based; conditions: in vivo; how it was run: as §3
[18] = Clearance in C57BL/6J mouse at 1.5 mg/kg, iv as bolus dose by LC-MS/MS analysis; format: ADME, organism-based; conditions: in vivo; how it was run: as §3
Cytochrome P450 2D6 = Cytochrome P450 2D6 (Homo sapiens, UniProt P10635); test: Inhibition of CYP2D6 in human liver microsomes using AMMC as substrate by fluorescence assay; format: ADME; how it was run: as §2
Chain of Cytochrome P450 2D6 (P10635 whole entry): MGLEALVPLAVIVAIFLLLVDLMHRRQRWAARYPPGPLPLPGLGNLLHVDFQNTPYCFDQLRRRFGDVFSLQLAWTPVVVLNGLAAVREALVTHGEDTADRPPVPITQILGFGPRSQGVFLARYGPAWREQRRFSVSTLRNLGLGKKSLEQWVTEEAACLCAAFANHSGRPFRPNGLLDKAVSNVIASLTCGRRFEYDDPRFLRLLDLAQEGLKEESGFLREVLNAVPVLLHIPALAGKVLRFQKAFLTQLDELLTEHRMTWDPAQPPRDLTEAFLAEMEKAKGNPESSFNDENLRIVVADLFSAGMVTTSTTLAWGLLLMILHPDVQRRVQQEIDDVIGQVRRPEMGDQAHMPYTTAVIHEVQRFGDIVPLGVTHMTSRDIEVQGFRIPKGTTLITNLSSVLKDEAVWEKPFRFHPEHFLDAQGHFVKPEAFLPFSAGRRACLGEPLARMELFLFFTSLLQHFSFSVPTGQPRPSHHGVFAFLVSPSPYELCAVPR

Chain of Rhodesain (Q95PM0 whole entry): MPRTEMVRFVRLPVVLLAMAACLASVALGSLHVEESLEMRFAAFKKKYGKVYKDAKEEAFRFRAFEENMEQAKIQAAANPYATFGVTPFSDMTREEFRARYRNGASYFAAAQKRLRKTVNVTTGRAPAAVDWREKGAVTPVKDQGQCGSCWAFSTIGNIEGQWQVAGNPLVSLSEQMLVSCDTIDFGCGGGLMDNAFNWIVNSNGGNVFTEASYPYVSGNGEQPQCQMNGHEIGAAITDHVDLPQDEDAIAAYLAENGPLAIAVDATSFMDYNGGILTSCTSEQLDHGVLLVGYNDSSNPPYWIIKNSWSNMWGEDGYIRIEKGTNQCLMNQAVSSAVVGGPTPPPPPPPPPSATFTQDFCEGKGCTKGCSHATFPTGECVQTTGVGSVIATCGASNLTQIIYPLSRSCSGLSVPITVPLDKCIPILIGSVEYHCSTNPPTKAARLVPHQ
Chain of Procathepsin L (P07711 whole entry): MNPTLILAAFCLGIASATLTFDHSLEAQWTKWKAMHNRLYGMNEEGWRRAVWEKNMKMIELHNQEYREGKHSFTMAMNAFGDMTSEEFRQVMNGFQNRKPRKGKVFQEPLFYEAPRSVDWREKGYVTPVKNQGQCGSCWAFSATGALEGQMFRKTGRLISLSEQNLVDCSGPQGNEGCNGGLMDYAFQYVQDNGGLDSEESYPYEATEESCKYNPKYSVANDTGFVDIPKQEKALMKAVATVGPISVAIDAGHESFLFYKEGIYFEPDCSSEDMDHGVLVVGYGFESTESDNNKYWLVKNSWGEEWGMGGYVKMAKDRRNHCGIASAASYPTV
Chain of Cytochrome P450 3A4 (P08684 whole entry): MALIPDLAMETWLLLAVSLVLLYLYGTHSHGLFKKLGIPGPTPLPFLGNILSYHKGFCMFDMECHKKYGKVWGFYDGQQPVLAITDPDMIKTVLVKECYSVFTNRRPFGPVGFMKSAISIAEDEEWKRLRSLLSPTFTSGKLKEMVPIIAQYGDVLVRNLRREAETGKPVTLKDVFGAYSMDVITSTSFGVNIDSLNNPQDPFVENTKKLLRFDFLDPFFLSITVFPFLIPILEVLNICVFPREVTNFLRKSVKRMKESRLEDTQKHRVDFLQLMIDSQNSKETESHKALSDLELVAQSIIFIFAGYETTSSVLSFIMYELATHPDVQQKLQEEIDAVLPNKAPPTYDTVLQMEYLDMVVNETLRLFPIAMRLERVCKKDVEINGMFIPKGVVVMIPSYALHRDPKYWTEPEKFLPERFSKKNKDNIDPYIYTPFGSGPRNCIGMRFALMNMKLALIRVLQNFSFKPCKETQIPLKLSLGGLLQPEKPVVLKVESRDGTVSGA
Chain of Cytochrome P450 2C9 (P11712 whole entry): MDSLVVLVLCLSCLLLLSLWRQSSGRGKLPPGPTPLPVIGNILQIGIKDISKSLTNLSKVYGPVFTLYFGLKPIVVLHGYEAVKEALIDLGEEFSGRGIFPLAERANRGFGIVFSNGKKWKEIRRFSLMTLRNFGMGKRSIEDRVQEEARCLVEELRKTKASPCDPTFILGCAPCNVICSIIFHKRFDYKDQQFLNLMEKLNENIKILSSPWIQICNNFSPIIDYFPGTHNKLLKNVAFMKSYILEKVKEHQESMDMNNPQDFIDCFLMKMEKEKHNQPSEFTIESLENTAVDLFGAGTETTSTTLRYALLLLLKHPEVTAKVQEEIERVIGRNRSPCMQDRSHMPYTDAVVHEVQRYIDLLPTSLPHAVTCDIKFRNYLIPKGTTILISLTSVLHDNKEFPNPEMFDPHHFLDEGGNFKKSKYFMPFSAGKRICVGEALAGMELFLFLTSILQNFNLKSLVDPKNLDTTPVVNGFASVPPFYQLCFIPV

| SMILES | Ratio Ki [1] | selectivity ratio [2] | pIC50 [3] | pKi (Procathepsin L) | pIC50 (L6) | solubility [7] | pKi (Rhodesain) | Vd [10] | fraction unbound [11] | logD at 100 µM [12] | Activity [13] | microsomal CLint at 2 µM [14] | microsomal CLint at 2 µM [15] | Papp at 15 h [16] | half-life [17] | clearance [18] | other results |
| --- | --- | --- | --- | --- | --- | --- | --- | --- | --- | --- | --- | --- | --- | --- | --- | --- | --- |
| N#CC1(NC(=O)[C@H](Cc2ccc(OC(F)(F)F)c(Cl)c2)NC(=O)c2cnn(-c3ccccc3)n2)CC1 | 28 | 3580 | 8.30 | 7.09 | 4.75 | < 0.3 µg/mL | 8.54 | – | – | – | – | – | – | – | – | – | pIC50 [4]: < 6.00; pIC50 [5]: 6.34; pIC50 [6]: < 6.00; pIC50 [8]: 6.25; pIC50 [9]: < 6.00 |
| Cn1ncc(C(=O)N[C@@H](Cc2ccc(OC(F)(F)F)c(Cl)c2)C(=O)NC2(C#N)CC2)n1 | 0.7 | – | 7.40 | 7.82 | < 5.00 | 53 µg/mL (≈ 116 µM) | 7.64 | 2.7 L/kg | 0.226 | 3.09 | 53.6% | < 10 µL/min/mg | < 10 µL/min/mg | 0.12 ×10⁻⁶ cm/s | 1.52 h | 22.8 mL/min/kg | pIC50 (Cytochrome P450 2C9): < 4.30; pIC50 (Cytochrome P450 3A4): < 4.30; pIC50 (Cytochrome P450 2D6): 5.22 |
| N#CC1(NC(=O)[C@H](Cc2ccc(OC(F)(F)F)c(Cl)c2)NC(=O)c2cnn(-c3cccnc3)n2)CC1 | 10 | – | 9.00 | 6.45 | < 5.00 | 4.2 µg/mL (≈ 8.08 µM) | 7.44 | 0.8 L/kg | 0.0395 | 3.7 | – | < 10 µL/min/mg | 11 µL/min/mg | 0.447 ×10⁻⁶ cm/s | 0.94 h | 22.6 mL/min/kg | pIC50 (Cytochrome P450 2C9): 5.15; pIC50 (Cytochrome P450 3A4): 5.10; pIC50 (Cytochrome P450 2D6): 5.70 |
| N#CC1(NC(=O)[C@H](Cc2ccc(Cl)c(Cl)c2)NC(=O)c2cnn(C3CC(F)(F)C3)n2)CC1 | 3.6 | 6840 | 8.10 | 7.19 | 4.26 | – | 7.74 | – | – | – | 15.8% | – | – | – | – | – | – |
| N#CC1(NC(=O)[C@H](Cc2ccc(OC(F)(F)F)c(Cl)c2)NC(=O)c2cnn(C3COC3)n2)CC1 | 0.8 | 32000 | 8.52 | 7.60 | 4.02 | 4 µg/mL (≈ 8.02 µM) | 7.51 | – | – | 2.58 | 43.1% | – | – | – | – | – | – |
| Nc1nc(N)nc(Nc2ccc([As]3SCC(CO)S3)cc2)n1 (stereo unspecified) [MELARSOPROL] | – | – | 8.05 to 8.40 | – | – | – | – | – | – | – | – | – | – | – | – | – | pIC50 [4]: < 6.74; pIC50 [5]: 7.59; pIC50 [6]: 7.00; pIC50 [8]: 7.36; pIC50 [9]: 7.07 |
| N#CC1(NC(=O)[C@H](Cc2ccc(OC(F)(F)F)c(Cl)c2)NC(=O)c2cnn(C3CCNC3)n2)CC1 (stereo partly specified) | 0.2 | 280000 | 9.70 | 7.85 | 4.25 | 253 µg/mL (≈ 494 µM) | 7.03 | – | – | 1.33 | 0.4% | – | – | – | – | – | – |
| CC(C)n1ncc(C(=O)N[C@@H](Cc2ccc(OC(F)(F)F)c(Cl)c2)C(=O)NC2(C#N)CC2)n1 | 0.2 | – | 8.40 | 8.40 | < 5.00 | 4 µg/mL (≈ 8.25 µM) | 7.74 | 3 L/kg | 0.0826 | 4.61 | – | 11 µL/min/mg | 26 µL/min/mg | 0.138 ×10⁻⁶ cm/s | 1.53 h | 32.9 mL/min/kg | – |
| N#CC1(NC(=O)[C@H](Cc2ccc(Cl)c(Cl)c2)NC(=O)c2cnn(C3COC3)n2)CC1 | 2.4 | – | 8.10 | 7.11 | < 4.00 | – | 7.48 | – | – | – | 45.3% | – | – | – | – | – | – |
| N#CC1(NC(=O)[C@H](Cc2ccc(OC(F)(F)F)c(Cl)c2)NC(=O)c2cnn(-c3ccncc3)n2)CC1 | 5 | – | 9.22 | 7.09 | < 5.00 | 5.2 µg/mL (≈ 10 µM) | 7.80 | – | – | 3.69 | 43.3% | – | – | – | – | – | – |

Source: ChEMBL document CHEMBL4043300, “2 H-1,2,3-Triazole-Based Dipeptidyl Nitriles: Potent, Selective, and Trypanocidal Rhodesain Inhibitors by Structure-Based Design” (J Med Chem, 2018)
